Data on six compounds can be found in ChEMBL document CHEMBL3576785, “Differential Targeting of Human Topoisomerase II Isoforms with Small Molecules” (J Med Chem, 2015).

Each structure is given as a SMILES string. Activity calls are given as the source filed them. No cut-off for these calls is given here.

The test system of test [1] is NALM-6. As to the kind of experiment: Selectivity ratio of IC50 for TOP2B double knockout human NALM6 cells to IC50 for wild type human NALM6 cells. The test is classed as functional.
The subject of another test is K562. The experiment in a line: Activity of TOP2 in human K562 cells assessed as poisoning activity by measuring phosphorylation of gamma-H2AX at Ser139 at 100 uM after 1 hr by DAPI staining-based epifluorescence microscopic analysis. The test is classed as cell-based. Summed up: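 K562 cells (human leukaemia, similar expression of both TOP2 isoforms) exposed to 100 µM analogue, DMSO as vehicle control. γ-H2AX (phospho-Ser139 H2AX) detected by immunofluorescence microscopy with nuclear counterstain. Signal quantified in γ-H2AX-positive cells and normalised to VP-16-treated cells.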

The target in test [2] is DNA topoisomerase 2-beta (Homo sapiens) (UniProt Q02880). The experiment in a line: Activity of TOP2B in human K562 cells assessed as poisoning activity at 100 uM after 1 hr by TARDIS assay. The format is cell-based. The method, boiled down: (§1)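 TARDIS (trapped in agarose DNA immunostaining) in K562 cells, which express both isoforms at similar levels. Cells given 100 µM analogue, DMSO as vehicle control. Drug-stabilised TOP2–DNA complexes detected with isoform-specific immunofluorescence, TOP2A or TOP2B. Fluorescence quantified and normalised to VP-16-treated cells. Single-dose screen, followed by dose–response.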

The nature of test [3]: Cytotoxicity against human NALM6 cells expressing 50% TOP2A assessed as growth inhibition after 5 days by XTT assay. The format is functional, cell-based. The note with it: NALM-6, 120 h. Summed up: (§2)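 Growth inhibition in Nalm-6 wild-type, TOP2A+/- and TOP2B-/- lines. IC50 values are means ±SD of 3 replicate experiments.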
On the technique in general: Tetrazolium dyes change colour on reduction, which living cells bring about.

A short description of test [4]: Cytotoxicity against TOP2B double knockout human NALM6 cells assessed as growth inhibition after 5 days by XTT assay. The test is classed as functional, cell-based. The following applies: NALM-6, 120 h. Summed up:
as §2

Test [5] is described as follows: Cytotoxicity against wild type human NALM6 cells assessed as growth inhibition after 5 days by XTT assay. The following applies: NALM-6, 120 h. The format is functional, cell-based. The method, boiled down: as §2
Test [6] deals with DNA topoisomerase 2-alpha (Homo sapiens) (UniProt P11388). The experiment in a line: Activity of TOP2A in human K562 cells assessed as poisoning activity at 100 uM after 1 hr by TARDIS assay. The test is classed as cell-based. The method, boiled down: as §1
Test [7] concerns NALM-6. As to the kind of experiment: Selectivity ratio of IC50 for human NALM6 cells expressing 50% TOP2A to IC50 for wild type human NALM6 cells. The format is functional.

DNA topoisomerase 2-alpha (Homo sapiens), sequence (P11388 whole entry): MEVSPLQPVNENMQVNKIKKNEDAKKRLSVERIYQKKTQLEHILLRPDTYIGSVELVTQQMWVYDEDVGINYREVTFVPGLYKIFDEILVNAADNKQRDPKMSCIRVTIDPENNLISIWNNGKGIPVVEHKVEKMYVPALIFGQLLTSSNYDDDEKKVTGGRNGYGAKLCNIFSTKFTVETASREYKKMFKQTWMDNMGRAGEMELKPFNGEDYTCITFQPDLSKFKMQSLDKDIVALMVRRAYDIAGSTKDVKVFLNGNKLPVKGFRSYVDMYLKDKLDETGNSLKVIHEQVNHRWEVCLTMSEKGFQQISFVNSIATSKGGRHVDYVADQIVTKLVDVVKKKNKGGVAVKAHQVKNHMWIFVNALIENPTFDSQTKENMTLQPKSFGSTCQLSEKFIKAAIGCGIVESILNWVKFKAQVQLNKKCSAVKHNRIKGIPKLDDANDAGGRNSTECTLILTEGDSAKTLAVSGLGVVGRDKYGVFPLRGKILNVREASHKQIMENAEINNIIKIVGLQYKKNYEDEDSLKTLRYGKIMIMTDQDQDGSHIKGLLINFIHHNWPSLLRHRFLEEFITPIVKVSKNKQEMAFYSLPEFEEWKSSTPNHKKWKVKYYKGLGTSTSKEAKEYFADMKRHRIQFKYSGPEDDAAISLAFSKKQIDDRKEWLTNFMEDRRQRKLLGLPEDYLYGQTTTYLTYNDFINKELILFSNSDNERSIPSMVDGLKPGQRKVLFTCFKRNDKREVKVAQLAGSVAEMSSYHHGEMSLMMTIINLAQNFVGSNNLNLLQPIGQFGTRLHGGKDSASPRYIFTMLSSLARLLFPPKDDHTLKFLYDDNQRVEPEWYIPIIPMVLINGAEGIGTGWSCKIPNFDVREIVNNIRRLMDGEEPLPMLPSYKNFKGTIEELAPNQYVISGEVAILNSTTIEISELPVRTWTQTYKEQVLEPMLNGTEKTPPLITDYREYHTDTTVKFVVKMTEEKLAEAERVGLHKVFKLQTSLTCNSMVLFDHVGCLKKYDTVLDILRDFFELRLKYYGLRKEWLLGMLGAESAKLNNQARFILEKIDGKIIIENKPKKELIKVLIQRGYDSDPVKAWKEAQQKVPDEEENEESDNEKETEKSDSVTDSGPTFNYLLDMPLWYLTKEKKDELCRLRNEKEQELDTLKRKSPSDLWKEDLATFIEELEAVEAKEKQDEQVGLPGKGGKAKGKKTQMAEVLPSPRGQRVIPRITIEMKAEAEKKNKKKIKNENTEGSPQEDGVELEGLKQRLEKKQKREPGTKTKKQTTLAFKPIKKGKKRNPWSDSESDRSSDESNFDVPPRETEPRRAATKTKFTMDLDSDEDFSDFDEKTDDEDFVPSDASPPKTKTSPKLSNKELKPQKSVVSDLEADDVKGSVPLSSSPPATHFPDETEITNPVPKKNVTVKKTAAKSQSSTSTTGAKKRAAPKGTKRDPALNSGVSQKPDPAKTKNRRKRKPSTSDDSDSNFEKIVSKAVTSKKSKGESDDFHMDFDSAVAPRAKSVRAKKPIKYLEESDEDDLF
DNA topoisomerase 2-beta (Homo sapiens), sequence (Q02880 whole entry, canonical isoform): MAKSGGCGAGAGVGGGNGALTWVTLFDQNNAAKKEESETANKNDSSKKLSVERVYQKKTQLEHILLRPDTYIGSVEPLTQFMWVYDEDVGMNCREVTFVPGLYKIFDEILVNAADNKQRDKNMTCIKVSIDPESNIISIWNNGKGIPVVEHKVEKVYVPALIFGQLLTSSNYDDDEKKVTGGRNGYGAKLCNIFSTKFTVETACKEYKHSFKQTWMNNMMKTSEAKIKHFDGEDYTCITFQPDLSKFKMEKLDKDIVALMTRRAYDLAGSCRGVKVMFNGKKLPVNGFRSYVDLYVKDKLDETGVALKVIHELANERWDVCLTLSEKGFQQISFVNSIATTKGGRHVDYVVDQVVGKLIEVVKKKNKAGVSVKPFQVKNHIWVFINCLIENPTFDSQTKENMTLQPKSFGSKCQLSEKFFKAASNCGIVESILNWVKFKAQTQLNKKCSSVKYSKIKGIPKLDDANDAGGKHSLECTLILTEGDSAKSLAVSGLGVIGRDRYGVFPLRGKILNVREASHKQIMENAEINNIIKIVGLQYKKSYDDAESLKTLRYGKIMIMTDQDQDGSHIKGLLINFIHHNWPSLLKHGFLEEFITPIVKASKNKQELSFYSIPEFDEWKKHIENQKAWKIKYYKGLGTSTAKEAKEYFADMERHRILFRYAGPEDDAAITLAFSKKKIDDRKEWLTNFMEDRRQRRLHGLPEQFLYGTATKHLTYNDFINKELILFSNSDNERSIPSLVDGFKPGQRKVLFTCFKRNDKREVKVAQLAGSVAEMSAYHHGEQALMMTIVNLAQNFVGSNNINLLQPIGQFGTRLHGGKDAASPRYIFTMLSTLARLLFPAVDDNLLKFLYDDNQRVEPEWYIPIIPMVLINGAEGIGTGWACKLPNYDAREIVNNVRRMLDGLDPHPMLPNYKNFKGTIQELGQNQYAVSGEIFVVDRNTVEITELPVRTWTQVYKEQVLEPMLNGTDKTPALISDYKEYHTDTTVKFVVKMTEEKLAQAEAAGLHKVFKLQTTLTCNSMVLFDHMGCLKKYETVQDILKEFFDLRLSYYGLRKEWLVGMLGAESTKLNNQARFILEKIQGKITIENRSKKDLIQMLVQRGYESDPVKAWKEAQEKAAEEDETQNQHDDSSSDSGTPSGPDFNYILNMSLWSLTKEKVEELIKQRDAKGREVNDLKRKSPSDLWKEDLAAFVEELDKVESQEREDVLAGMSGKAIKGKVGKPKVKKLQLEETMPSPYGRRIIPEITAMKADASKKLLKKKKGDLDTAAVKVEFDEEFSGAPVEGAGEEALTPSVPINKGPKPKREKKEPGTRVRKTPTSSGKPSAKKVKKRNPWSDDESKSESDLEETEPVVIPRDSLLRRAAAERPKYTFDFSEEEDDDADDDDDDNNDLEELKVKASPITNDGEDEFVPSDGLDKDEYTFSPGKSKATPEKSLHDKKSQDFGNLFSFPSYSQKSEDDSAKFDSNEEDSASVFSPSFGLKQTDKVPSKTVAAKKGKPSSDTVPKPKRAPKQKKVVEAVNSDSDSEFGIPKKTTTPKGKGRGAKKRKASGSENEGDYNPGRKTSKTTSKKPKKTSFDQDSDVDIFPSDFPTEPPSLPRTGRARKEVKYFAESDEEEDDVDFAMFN

On to `COc1cc([C@@H]2c3cc4c(cc3[C@@H](n3cc(CN(C)C)nn3)[C@H]3COC(=O)[C@H]23)OCO4)cc(OC)c1O`, for which the “Ratio IC50” value was determined as 2.1 with NALM-6 [1] and 1.4 in the test on NALM-6 [7]. Besides, the outcome (in the test on K562; in test [2]; in test [6]) was Active. Further, the IC50 (usually the midpoint of a concentration-inhibition curve) in test [3] was determined as 0.85 µM; in test [4], 1.32 µM; in test [5], 0.62 µM.

With `COC(=O)CCCCCn1cc(CO[C@@H]2c3cc4c(cc3[C@@H](c3cc(OC)c(O)c(OC)c3)[C@H]3C(=O)OC[C@@H]32)OCO4)nn1`, the outcome (in the test on K562; in test [2]; in test [6]) was Active. Besides, the IC50 in test [5] was found to be 3.9 µM.

Take `COc1cc([C@@H]2c3cc4c(cc3[C@@H](OCc3cn(CCCN(C)C)nn3)[C@H]3COC(=O)[C@H]23)OCO4)cc(OC)c1O`: the “Ratio IC50” value with NALM-6 [1] worked out at 2; with NALM-6 [7], 1.6. The outcome (in the test on K562; in test [2]; in test [6]) was Active. The half-inhibitory concentration (IC50) in test [3] stood at 1.9 µM; in test [4], 2.36 µM; in test [5] it was 1.2 µM.

As to `COc1cc([C@@H]2c3cc4c(cc3[C@@H](OCc3cn(-c5ccc(O)cc5)nn3)[C@H]3COC(=O)[C@H]23)OCO4)cc(OC)c1O`, the entries for the “Ratio IC50” value in the test with NALM-6 [1] and with NALM-6 [7] were 0.6 and 1, respectively. Further, the outcome (in the test with K562; in test [2]; in test [6]) was Active. The IC50 came to 3.5 µM in test [3], 1.92 µM in test [4] and 3.4 µM in test [5].

For the compound `COc1cc([C@@H]2c3cc4c(cc3[C@@H](O[C@@H]3O[C@@H]5CO[C@@H](C)O[C@H]5[C@H](O)[C@H]3O)[C@H]3COC(=O)[C@H]23)OCO4)cc(OC)c1O` [ETOPOSIDE], the “Ratio IC50” value in the test with NALM-6 [1] was 1.4; in the test on NALM-6 [7], 1.7. For the same compound, the outcome (in the test with K562; in test [2]; in test [6]) was Active. The IC50 in test [3] worked out at 0.234 µM; in test [4], 0.182 µM; in test [5] it was 0.134 µM.

For the compound `COc1cc([C@@H]2c3cc4c(cc3[C@@H](OCc3cn(Cc5ccc(C(=O)O)cc5)nn3)[C@H]3COC(=O)[C@H]23)OCO4)cc(OC)c1OC`, the result with K562 was Active. Besides, the IC50 in test [5] is above 10 µM.
